# NR3A LBD binder: binders of NR3A ligand-binding domain, primary screen, biophysical, differential scanning fluorimetry, uHTS; Glutamate receptor ionotropic, NMDA 3A (GRIN3A) ligand-binding domain; NR3A LBD differential scanning fluorimetry, Tm shift; 0% = protein alone, 100% = glycine-bound protein; Tm shift relative to glycine control, % at 25 µM; 340,000 tested, 2.5% active; AID 1259313, 2017;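 active = melting temperature shift of at least 10% of the positive control shift, at one fixed dose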
# EBV gp42 inh: Epstein-Barr virus gp42 inhibitors, primary screen, biochemical, uHTS, fluorescence polarization; inhibition, % (tested at 21.74 µM); 220,000 tested, 0.42% active; Glycoprotein 42 (Epstein-Barr virus (strain AG876)), Q1HVG2; Fluorescence polarization binding assay, mP read-out; in the data active = inhibition above about 50%
# Target sequence (Q1HVG2 whole entry, looked up): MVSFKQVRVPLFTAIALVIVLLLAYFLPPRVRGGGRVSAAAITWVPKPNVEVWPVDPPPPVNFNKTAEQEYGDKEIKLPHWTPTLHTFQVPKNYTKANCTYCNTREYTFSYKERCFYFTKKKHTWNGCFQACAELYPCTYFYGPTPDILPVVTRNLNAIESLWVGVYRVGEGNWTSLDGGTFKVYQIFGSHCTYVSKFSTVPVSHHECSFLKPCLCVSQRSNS
# Tb MetRS inh: T. brucei MetRS inhibitors, primary screen, biochemical, luminescence | methionyl-tRNA synthetase (Trypanosoma brucei brucei) | purified T. brucei MetRS, ATP depletion, Kinase-Glo luminescence | inhibition, % at 11.9 µM | 360,000 tested, 0.4% active;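 active = inhibition above a per-plate cutoff of the control wells' mean inhibition plus 3 SD, cut at about 5.5% in these data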;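 note: 0% = DMSO wells median and 100% = median of wells with control inhibitor compound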
#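 Test system – parasite MetRS enzyme · Reagent – substrates ATP, L-methionine and bulk Escherichia coli tRNA · Doses – 11.9 µM compound single dose, 0.9% DMSO · Times – 15 min enzyme-compound preincubation, 2 h reaction, 10 min detection, 25 °C · Signal – Kinase-Glo luminescence, ATP depletion format · Controls – DMSO-only wells as low control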
# WT yeast gro inh: growth inhibition of WT strain, primary screen, mitochondrial fusion inhibitor project, WT and mutant strains, chemical genetic; mitochondrial fusion phenotypic screen; inhibition, % at 10 µM; 190,000 tested, 2.1% active; AID 1362, 2008; in the data active = inhibition above about 58%; tested in S. cerevisiae
# MPTP inh: mitochondrial permeability transition pore inhibitors, primary screen, biochemical, isolated mouse mitochondria, absorbance. Ca2+ swelling absorbance, 30 min. inhibition, % at 10 µM. 360,000 tested, 1.4% active. AID 602449, 2012;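 active = inhibition of 50% or more, scaled per plate between neutral and stimulator controls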;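 note: 0% = DMSO wells given calcium and 100% = 1 mM EGTA wells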
# CHOP inhibitor: inhibitors of CHOP promoter induction, primary screen, cell-based, unfolded protein response, luciferase reporter. CHO-K1 CHOP-promoter luciferase, tunicamycin-induced, 15-18 h. inhibition, % at 10 µM. 220,000 tested, 3.8% active. AID 2732, 2010;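 active = compounds that reduced the stress-induced luciferase reporter signal by more than about 70% of percent inhibition, limit read from the data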;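 note: 0% = tunicamycin plus vehicle and 100% = wells without tunicamycin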
# Starred values were filed as active, the others as inactive; x = no result given. In the library only some 6.4% were active in any assay of this set; here they are far more common.
SMILES,NR3A LBD binder,EBV gp42 inh,Tb MetRS inh,WT yeast gro inh,MPTP inh,CHOP inhibitor
COc1ccc2ccccc2c1CNCCCN1CCOCC1,-0.4,5.3,-0.4,20.7,6.1,-2.4
CCOC(=O)c1cnc(-n2nc(C)cc2C)nc1NCc1ccc2c(c1)OCO2,-0.3,-3.5,-0.6,45.1,0.5,86.5*
CCN(c1cccc(C)c1)c1nc2ccsc2c(=O)s1,1.1,-24.5,-0.9,9.4,-0.8,73.4*
Cc1ccc(NC(=O)CN2C(=O)NC(Cc3ccccc3)C2=O)c(Br)c1 (configuration not stated),-0.2,13.9,2.1,-3.6,-0.5,37.2
COc1ccc(Cl)c2c1[nH]c1nc(SCc3cccnc3)nnc12,3.1,-14.7,-0.6,-15.9,0.5,86.1*
C=CCOC(=O)c1cc(-c2ccc(/C=C3\C(=O)NC(=O)C(C#N)=C3C)o2)ccc1Cl,-0.6,57.5*,1.1,-4.2,-12.5,-0.7
O=C(N/N=C/c1cccc([N+](=O)[O-])c1)c1c[nH]c2ccccc12,27.2*,-3.8,0.8,x,2.8,-36.8
Cc1sc2nc(SCC(=O)NCc3ccco3)n(CCc3ccccc3)c(=O)c2c1C,-6.1,-12.8,-0.1,-6.0,0.6,95.1*
Nc1ccc(NC(=O)c2ccc(C(=O)Nc3ccc(N)cc3)cc2)cc1,-0.6,-13.2,0.0,x,-0.6,-21.5
c1ccc(Nc2nc(-c3cccs3)cs2)nc1,-1.3,-6.2,-1.1,39.2,-3.3,23.6
O=C(Nc1ccc(-c2cn3ccsc3n2)cc1)C1COc2ccccc2O1 (configuration not stated),24.1*,10.1,-0.7,22.0,-1.3,27.4
Cc1ccc(C(=O)c2nocc2C(=O)c2cccs2)cc1,15.8*,-8.0,-1.5,x,2.4,9.3
O=C(CSc1ccsc1[N+](=O)[O-])NCCc1ccccc1,0.5,6.1,0.0,0.0,1.4,-2.6
Cc1[nH]c2ccccc2c1/C=N\NC(=O)c1ccccc1Cl,x,x,-0.1,x,0.7,x
Cc1sc2nc(SCC(=O)c3cccs3)n(Cc3ccco3)c(=O)c2c1C,10.8*,-9.7,0.0,2.9,-0.4,-10.3
O=C(CSc1nc2cc(S(=O)(=O)N3CCOCC3)ccc2o1)NC1CCCc2ccccc21 (configuration not stated),-4.1,-13.4,0.8,0.0,-1.8,-0.5
CCCN(CCC)S(=O)(=O)c1ccc(NC(=O)Cc2cccs2)cc1,-0.5,-11.6,-0.1,0.7,12.9,60.5
CCC(=O)Nc1ccc(Br)cn1,232.6*,-9.2,0.5,-14.6,-0.5,19.0
CCOc1cc(/C=N\Nc2ccc([N+](=O)[O-])cc2)ccc1OCC(=O)Nc1ccc(C)c(C)c1,14.9*,-156.6,-1.4,0.7,-2.0,27.0
Cc1cccc2sc(NC(=O)c3ccc(NS(=O)(=O)c4cccs4)cc3)nc12,35.8*,-8.4,-0.4,67.2*,3.7,42.5
COc1ccc(C(C)=O)cc1CSc1nc2ccccc2c(=O)n1-c1cccc(C)c1,-1.5,-0.7,-0.8,64.8*,0.2,12.1
O=C(/C(=C(\[O-])c1ccccc1)[n+]1ccc2ccccc2c1)c1ccc(Cl)cc1,-0.1,66.6*,0.3,0.8,7.8,-45.8
O=c1c(C/C=C/c2ccccc2)c(O)nc2n1CCCS2,-0.9,-0.6,-0.4,-10.7,1.0,1.3
CC(C)(C)/C=N/NC(=O)C1CC1,-1.4,-14.6,-0.5,x,-0.2,11.7
Cc1cc(NS(=O)(=O)c2ccc(Nc3nc(-c4ccc(C)c(C)c4)cs3)cc2)no1,16.1*,10.7,1.6,22.5,-28.0,47.4
SMILES,NR3A LBD binder,EBV gp42 inh,Tb MetRS inh,WT yeast gro inh,MPTP inh,CHOP inhibitor
Cc1ccccc1CN(C)c1ccc(S(=O)(=O)N2CCN(C)CC2)cn1,-1.6,x,-0.5,x,0.7,x
Cc1ccc2sc(N(CCCN(C)C)C(=O)c3ccc(Br)s3)nc2c1C,-0.1,-3.5,-0.5,87.2*,9.1,68.7
Cc1ccc(C2(C)NC(=O)N(CC(=O)Nc3ccc(-c4nc5ccc(C)cc5s4)cc3)C2=O)cc1 (configuration not stated),2.4,-34.4,-0.7,x,0.5,73.4*
O=C(O)/C=C/C(=O)OC1CC2CCC1C2 (configuration not stated),1.3,3.4,0.3,x,-0.1,16.6
COc1ccc(Nc2ncnc3scc(-c4ccc(OC)cc4)c23)cc1,2.7,9.0,-0.8,72.4*,2.1,49.7
CC1(C)Cc2c(C#N)c(NCCc3ccccc3)nc(-c3ccco3)c2CO1,-2.3,-21.2,-0.9,-2.2,2.7,-6.4
CC(=O)c1c(C)[nH]c(C(=O)Nc2nc(C)cs2)c1C,-2.8,-15.5,-0.2,-1.5,2.4,48.2
N=C1SCC(=O)N1c1ccccc1Cl,0.4,x,-1.4,x,-0.4,x
Fc1ccc(-c2cc(C(F)(F)F)nc(NCC3CCCO3)n2)cc1 (configuration not stated),-1.3,20.4,-0.4,40.0,0.1,84.2*
O=[N+]([O-])c1cc(/C=N/NC(=S)Nc2ccccc2Cl)ccc1Cl,18.3*,-9.1,-0.2,12.5,18.9,-92.7
CC1=C(CC(=O)c2ccc(Cl)cc2)C(=O)c2ccccc2C1=O,-5.1,3.2,-1.4,44.3,8.3,71.8*
Cn1nnnc1Sc1ncnc2scc(-c3ccc([N+](=O)[O-])cc3)c12,13.5*,x,-0.2,x,-0.2,x
c1ccc(-c2nc(NCc3cccnc3)c3ccccc3n2)cc1,-9.7,-19.6,-0.1,5.8,-0.3,-6.1
Cc1ccccc1Nc1nc(NCc2ccco2)c2ccccc2n1,-4.3,22.6,0.4,79.2*,41.2,18.8
O=C(Oc1ccc(-c2csnn2)cc1)c1cccs1,29.1*,-13.8,-0.4,x,2.1,2.1
CCOC(=O)c1c(C)[nH]c(N=Nc2ccccc2C)c1C,-2.7,-16.1,-1.8,77.1*,2.9,48.0
O=[N+]([O-])c1ccc2c(c1)c(-c1ccccc1)nc1nncn12,-0.6,-8.8,0.2,-8.7,-0.8,15.9
c1ccc(COc2ccc(-c3cc4nc(NCCN5CCOCC5)ccn4n3)cc2)cc1,x,x,-0.1,x,2.0,x
COc1cccc(C(=O)Nc2c3c(nn2-c2cccc(C)c2C)CS(=O)C3)c1OC (configuration not stated),-5.6,-6.8,0.4,-1.4,-1.0,-6.9
Cn1c(COc2ccccc2)nnc1SCc1nc2ccccc2[nH]1,3.2,-12.9,0.9,15.6,-0.8,-1.7
Cc1cc(C(=O)NN=Cc2c(C)[nH]c3ccccc23)c(C)o1,-6.2,x,0.3,x,-2.3,x

# Screening results: PubChem BioAssay, several laboratories
